Experimental data: article PMC8859983 (Biomaterials science, 2020)
“Also recorded” adds a separate entry of the source. One block for each substance: values may come before it.

Legend:
[1] = target: T1, recombinant human MT1-MMP (Homo sapiens, UniProt P50281); experiment: Enzyme kinetics of fluorogenic probes, FRET peptide cleavage assay; format: biochemical; details: for kcat/Km: specificity constant, 15 nM refolded MT1-MMP, 37 °C, pH 8.0, mean ± SD
Method in brief: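 Refolded His-tagged human MT1-MMP catalytic/hinge construct (E. coli), 15 nM, with 0.5–4.5 μM FRET probes at 37 °C. Initial cleavage rates measured over 28 s. Km and Vmax from Michaelis–Menten fit; kcat = Vmax/[enzyme]. Mean ± SD.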

HT-1080 tumor [2] = experiment: Optical in vivo imaging after intratumoral injection; design: species or system BALB/c nude mice; details: 50 nmol intratumoral, IVIS; for fluorescence in the tumor site: 0.5–6 h post injection
Method in brief: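 Subcutaneous HT-1080 xenografts in nude mice; four groups (n = 3) with similar tumor size. Probe or control given intratumorally at 50 nmol. IVIS imaging of FAM (Ex/Em 492/518 nm) at 0.5, 1, 2, 4.5 and 6 h under 2.5% isoflurane in oxygen (1.5 L min⁻¹). Radiant efficiency quantified at tumor site.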

HT-1080 cells = experiment: Cell uptake / cell imaging of probes; format: cell-based, human; details: for cell uptake: 5 μM probe, 2 h at 37 °C, FAM fluorescence, confocal imaging
Method in brief: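 HT-1080 cells in RPMI 1640 with 10% FBS, penicillin and streptomycin at 37 °C, 5% CO₂. Seeded on glass-bottom dishes overnight, then fresh medium. Incubated with 5 μM probe for 2 h at 37 °C, ± 5 μM GM6001. Washed three times with PBS, fixed 10 min in 4% paraformaldehyde, DAPI-stained, then imaged for FAM fluorescence.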

recombinant MT1-MMP = experiment: Fluorescence activation; format: biochemical, human; details: for activation efficiency by MT1-MMP / selectivity for MT1-MMP compared with MMP-2: 1 μM probe; for activation efficiency by MT1-MMP: 15 nM MT1-MMP, 7 min incubation at 37 °C; for selectivity for MT1-MMP compared with MMP-2: 15 nM enzyme, 37 °C
Method in brief: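 Catalysis velocity: FRET probes at 1 μM incubated with 15 nM refolded recombinant MT1-MMP for 7 min at 37 °C. Fluorescence from substrate hydrolysis recorded at the set time.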

HT-1080 tumor [3] = experiment: Ex vivo tumor imaging and biodistribution after intravenous injection; format: in vivo, BALB/c nude mice; details: for fluorescence intensity / accumulation in the tumors: tumor cryosections 4.5 h post injection, n = 3 per group
Method in brief: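 BALB/c nude mice (4 weeks old) given 1×10⁶ HT-1080 cells in PBS subcutaneously, right flank. At tumor volume ~0.5–1 cm³, four groups (n = 3) received 50 nmol probe by tail-vein injection. Tumors harvested 4.5 h later, cryosectioned, stained with DiI (membrane) and DAPI (nuclei), and examined by fluorescence microscopy.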

[4] = target: T1, recombinant human MT1-MMP; experiment: Effect of binding peptide on catalysis of P-1 by MT1-MMP; format: biochemical; details: binding peptide 0.47 μM to 640 μM, pre-incubated with MT1-MMP
Method in brief: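 His-tagged human MT1-MMP catalytic plus hinge domains (Tyr112–Ile318) expressed in E. coli BL21(DE3)pLysS. Purified on Ni-NTA in urea and refolded by gradient dialysis. Enzyme pre-incubated with binding peptide (0.47–640 μM) before cleavage of FRET peptide substrate. Ex 328/Em 393 nm.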

HUVEC cells = experiment: MTT cell cytotoxicity assay; format: cell-based, human; details: 10 μM to 100 μM, 48 h, Fig. S2
Method in brief: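 HUVEC seeded at 4×10³–5×10³ cells/well and incubated 12 h. Then exposed to test compound at 10–100 μM for 48 h. MTT (5 mg mL⁻¹ stock in PBS) added for 4 h, formazan dissolved in DMSO, absorbance read at 490 nm.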

Substance: (Mca)-PLGL-(Dpa)-AR-(PEG)6-HWKHLHNTKTFL [Probe P-4]
kcat/Km [1]: 0.00442 ± 0.00037 µM⁻¹ s⁻¹

Substance: (FAM)-PLGLK-(Dabcyl)-AR-HWKHLHNTKTFL [Probe P-9]
fluorescence in the tumor site (HT-1080 tumor [2]): hardly detected
cell uptake (HT-1080 cells): higher cell uptake than P-8
activation efficiency by MT1-MMP (recombinant MT1-MMP): lower activation efficiency than P-7; also recorded: lower activation efficiency by MT1-MMP than P-8
selectivity for MT1-MMP compared with MMP-2 (recombinant MT1-MMP): higher selectivity for MT1-MMP compared with MMP-2
substrate inhibition of MT1-MMP (recombinant MT1-MMP; data not included): induced the substrate inhibition of MT1-MMP at higher concentrations

kcat/Km [1]: 0.00045 ± 3e-05 µM⁻¹ s⁻¹
Substance: (Mca)-PLGL-(Dpa)-AR-NH2 [Probe P-1, reference compound]

Substance: (Mca)-PLGL-(Dpa)-AR-HWKHLHNTKTFL [Probe P-2]
probe concentration above which substrate inhibition of MT1-MMP was induced (recombinant MT1-MMP; data not included): higher than 1.5 μM

Substance: (FAM)-PLGLK-(Dabcyl)-AR-NH2 [Probe P-8]
fluorescence in the tumor site (HT-1080 tumor [2]): hardly detected
activation efficiency by MT1-MMP (recombinant MT1-MMP): lower activation efficiency than P-7
selectivity for MT1-MMP compared with MMP-2 (recombinant MT1-MMP): higher selectivity for MT1-MMP compared with MMP-2
substrate inhibition of MT1-MMP (recombinant MT1-MMP; data not included): induced the substrate inhibition of MT1-MMP at higher concentrations
fluorescence intensity / accumulation in the tumors (HT-1080 tumor [3]; 50 nmol i.v.): weaker fluorescence intensities

Substance: (Mca)-PLGL-(Dpa)-AR-(PEG)24-HWKHLHNTKTFL [Probe P-6]
kcat/Km [1]: 0.00111 ± 9e-05 µM⁻¹ s⁻¹

effect on the catalysis of P-1 by the recombinant MT1-MMP [4]: had no effect
Substance: HWKHLHNTKTFL [MT1-AF7p]

Substance: (Mca)-PLGL-(Dpa)-AR-(PEG)12-HWKHLHNTKTFL [Probe P-5]
fold decreased Km value compared with control probe P-1 ([1]; MT1-MMP): 5.4 fold
fold enhanced hydrolysis rate (kcat) compared with control probe P-1 ([1]; MT1-MMP): 2.5 fold
fold specificity (kcat/Km) to MT1-MMP compared with control probe P-1 ([1]; MT1-MMP): ~14 fold
kcat/Km [1]: 0.00615 ± 0.00044 µM⁻¹ s⁻¹
selectivity for MT1-MMP compared with MMP-2 (recombinant MT1-MMP): significantly higher activation folds when incubated with MT1-MMP than with MMP-2

Substance: (FAM)-PLGLK-(Dabcyl)-AR-(PEG)12-HWKHLHNTKTFL [Probe P-7]
Km value compared with P-5 ([1]; MT1-MMP, Table S1): much higher Km value of P-7 than P-5
kcat value compared with P-5 ([1]; MT1-MMP, Table S1): higher kcat value than P-5
time to maximum fluorescent intensity at tumor (HT-1080 tumor [2]; Ex/Em 492/518 nm, n = 3 per group): about 1 h
cell uptake (HT-1080 cells): much higher cell uptake compared with the control cells MCF-7; also recorded: much higher cell uptake compared with P-8 and P-9
cell uptake in the presence of MMP inhibitor GM6001 (HT-1080 cells; HT-1080, 5 μM probe, GM6001 5 μM): decreased
cytotoxicity (HUVEC cells): low toxicity
location of the activated probe in frozen tissue slices (HT-1080 tumor [3]; 50 nmol i.v., 4.5 h post injection): located in the cytosol
fluorescence intensity / accumulation in the tumors (HT-1080 tumor [3]; 50 nmol i.v.): strongest fluorescence intensity
organs in which the probe was activated (biodistribution) (HT-1080 tumor [3]; 50 nmol, tail vein injection, FAM fluorescence, Fig. S3): predominantly in the tumor, liver, and kidney
